Most compounds without a hit are left out; they make up all but 2.3% or so of the library.
PAFAH2 inh – PAFAH2 enzyme inhibitors, primary screen, biochemical, fluorescence polarization, human; Platelet-activating factor acetylhydrolase 2, cytoplasmic (Homo sapiens), Q99487; recombinant PAFAH2, FP-rhodamine activity probe; inhibition, % at 3.39 µM; 340,000 tested, 0.99% active; AID 492956, 2010;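 active = inhibition above the mean over all tested compounds plus 3 SD, cut at about 30% in these data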;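 note: inhibitors block probe labeling of enzyme so polarization drops; 0% = enzyme with DMSO and 100% = wells lacking PAFAH2 protein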
Apaf-1 inh – inhibitors of human Apaf-1 apoptosome, primary screen, biochemical, DEVD-Rh110 fluorescence, uHTS. reconstituted apoptosome caspase-3 activity. inhibition, % at 20 µM. 330,000 tested, 0.71% active. Apoptotic protease-activating factor 1 (Homo sapiens), O14727; active = inhibition of at least 40% at 20 µM;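 note: plate controls were DMSO wells for no effect and DEVD-CHO caspase inhibitor wells for full effect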
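Material: reconstituted apoptosome with Apaf-1, cytochrome c, caspase-9, procaspase-3, dATP. Technique: Rh110 fluorescence intensity. Buffer or medium: pH 7.5 Hepes buffer with CHAPS, BSA, DTT. Times: 30 min plus 50 min, RT.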
TDP2 inh – human TDP2 enzyme inhibitors, primary screen, biochemical, epi absorbance, recombinant enzyme | Tyrosyl-DNA phosphodiesterase 2 (Homo sapiens), O95551 | T5PNP hydrolysis, p-nitrophenol absorbance 415 nm | inhibition, % at 12.8 µM | 370,000 tested, 0.34% active | AID 720702, 2013;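 active = inhibition above the mean of all tested compounds plus 3 SD, set per campaign, cut at about 25% in these data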;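 note: 0% = DMSO with enzyme and 100% = buffer with substrate but no TDP2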
Target sequence (O95551 whole entry, looked up): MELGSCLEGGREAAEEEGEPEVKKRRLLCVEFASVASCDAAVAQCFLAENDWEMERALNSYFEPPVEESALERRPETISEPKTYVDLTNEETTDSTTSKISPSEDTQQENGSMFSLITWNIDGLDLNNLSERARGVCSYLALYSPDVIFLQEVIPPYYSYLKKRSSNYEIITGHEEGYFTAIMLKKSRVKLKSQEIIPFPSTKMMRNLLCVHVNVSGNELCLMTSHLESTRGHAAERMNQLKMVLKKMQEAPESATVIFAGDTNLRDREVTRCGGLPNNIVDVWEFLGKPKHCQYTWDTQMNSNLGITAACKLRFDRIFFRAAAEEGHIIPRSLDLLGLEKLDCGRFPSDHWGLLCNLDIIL
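Evaluation: % inhibition relative to enzyme-containing and enzyme-free wells. Material: recombinant human TDP2. Benchmarks: enzyme-free and DMSO wells. Timing: enzyme reaction with compound for 2 h at 37 °C. Compound dosing: 12.8 µM only. Measured by: p-Nitrophenol epi absorbance. Reagent: T5PNP substrate at 5 mM, a TopII-DNA adduct mimic. Replication: single well per compound.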
PAFAH1B3 inh – PAFAH1B3 enzyme inhibitors, primary screen, biochemical, fluorescence polarization, human | 340,000 tested, 0.28% active | inhibition, % at 3.39 µM | Platelet-activating factor acetylhydrolase IB subunit alpha1 (Homo sapiens), Q15102 | recombinant PAFAH1B3, FP-rhodamine probe;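 active = inhibition above the screen-wide average of all tested compounds plus 3 SD, cut at about 25% in these data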;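 note: 0% = enzyme with DMSO only and 100% = wells lacking PAFAH1B3 protein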
PAFAH1B2 FP inh – PAFAH1B2 enzyme inhibitors, primary screen, biochemical, fluorescence polarization, human. recombinant PAFAH1B2, FP-rhodamine activity probe. AID 492953, 2010. 340,000 tested, 1.2% active. Platelet-activating factor acetylhydrolase IB subunit alpha2 (Homo sapiens), P68402. inhibition, % at 3.39 µM;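 active = inhibition above the mean of all tested compounds plus 3 SD, cut at about 24% in these data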;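 note: 0% = enzyme with DMSO and 100% = wells lacking PAFAH1B2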
Target sequence (P68402 whole entry, looked up): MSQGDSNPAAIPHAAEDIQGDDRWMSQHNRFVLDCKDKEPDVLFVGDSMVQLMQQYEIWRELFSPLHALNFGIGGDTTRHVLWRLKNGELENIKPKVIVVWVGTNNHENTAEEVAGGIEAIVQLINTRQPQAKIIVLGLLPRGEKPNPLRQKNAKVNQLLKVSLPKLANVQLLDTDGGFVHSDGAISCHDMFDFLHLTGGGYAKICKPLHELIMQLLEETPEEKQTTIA
PAFAH2 FP conf – PAFAH2 enzyme inhibitors, confirmation, biochemical, fluorescence polarization, human | inhibition, % at 3.39 µM | shares compounds with PAFAH2 inh | AID 493030, 2011 | 2,300 tested, 65% active | recombinant PAFAH2, FP-rhodamine activity probe;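 active = mean inhibition over three repeats above a set limit taken from the earlier primary screen, cut at about 30% in these data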;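 note: inhibitor blocks binding of rhodamine activity probe so polarization falls; 0% = enzyme with DMSO and 100% = wells lacking PAFAH2 protein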
The depositor's hits bear a star; nt = no result given.

SMILES	PAFAH2 inh	Apaf-1 inh	TDP2 inh	PAFAH1B3 inh	PAFAH1B2 FP inh	PAFAH2 FP conf
COc1ccccc1OCc1ccc(C(=O)N2CCCCC2)o1	0	13	3	2	1	nt
O=[N+]([O-])c1cc(Cl)ccc1N1CCCC1	-2	11	-3	6	6	nt
O=c1c2sccc2[nH]c(=S)n1Cc1ccccc1	63*	5	11	5	1	52*
COc1ccc(-c2nnc(SCC(=O)N/N=C\C=C/c3ccco3)n2-c2ccc(C)cc2)cc1	nt	nt	1	nt	nt	nt
Cc1ccc(NC(=O)COC(=O)/C=C/c2c(C)nn(-c3ccc(F)cc3)c2Cl)cc1F	72*	11	7	2	1	57*
CC(NC(=O)COC(=O)/C=C/c1ccc(Cl)cc1)c1ccccc1 (stereo unspecified)	31*	0	-6	7	9	21
O=C(OCc1nnc(-c2ccccc2)o1)c1ccc2c(c1)OCO2	58*	2	7	-3	2	60*
O=C(OC12CCCN(C1)/C(=C/c1cccc(Cl)c1)C2)C1CCCC1 (stereo unspecified)	nt	nt	4	nt	nt	nt
O=C(COC(=O)c1ccc(NS(=O)(=O)c2cccs2)cc1O)NC1CCCCC1	34*	-10	-2	12	8	17
CCOc1ccc(C(=O)OCC(=O)Nc2ccc3c(c2)OCCO3)cc1OC	74*	-5	0	-3	8	83*
Cc1ccc(/C(N)=N/OC(=O)c2ccc(F)cc2)cc1	6	-16	-1	7	3	nt
O=C(COC(=O)C1=COCCO1)Nc1ccc(Oc2ccccc2)cc1	83*	12	-2	-1	-4	77*
CCC(=O)Nc1c(C#N)c2nc3ccccc3nc2n1-c1ccc(C)cc1	3	nt	-6	6	3	nt
Cc1cccc(C(=O)OCC(=O)Nc2ccc3c(c2)OCCO3)c1	61*	7	0	5	4	58*
COc1cccc(/C=C/C(=O)OCC(=O)NCC2CCCO2)c1OC (stereo unspecified)	51*	-12	1	3	1	35*
Cc1sc2ncnc(SCC(=O)N3CCCC3=O)c2c1C	81*	7	10	7	9	83*
C=CCn1c(SCC(=O)O)nnc1-c1ccco1	nt	nt	-4	nt	nt	nt
Cc1cc(OCC(C)CN2CCC(C(O)(c3ccccc3)c3ccccc3)CC2)ccc1Br (stereo unspecified)	nt	nt	-6	nt	nt	nt
Cc1ccc(C(=O)OCC(=O)NCCc2ccccc2)cc1C	57*	5	-5	1	5	33*
CC(C)Oc1ccc(C(=O)OCC(=O)c2ccc[nH]2)cc1	54*	-4	-14	5	2	36*
CCC[C@@H](/C=C/C(=O)OC(C)(C)C)Sc1ccc(N)cc1	nt	nt	4	nt	nt	nt
O=C(COC(=O)c1cccnc1Cl)Nc1ccc(N2CCCCC2)cc1	22	8	-1	5	5	nt
O=C(OCC#CCSc1nnc(-c2cccc(F)c2)o1)c1ccc(F)cc1	nt	nt	-2	nt	nt	nt
N#Cc1ccc(NC(=O)OC2CC3CC2[C@H]2CCCCN2C3)cc1 (stereo partly specified)	nt	nt	11	nt	nt	nt
N#Cc1ccc(Cl)cc1NC(=O)COC(=O)c1ccc2c(c1)OCCO2	66*	13	-6	1	-5	68*
SMILES	PAFAH2 inh	Apaf-1 inh	TDP2 inh	PAFAH1B3 inh	PAFAH1B2 FP inh	PAFAH2 FP conf
CCC1CCc2sc(C(=O)Nc3cc(S(=O)(=O)N4CCOCC4)ccc3OC)cc2C1 (stereo unspecified)	nt	nt	1	nt	nt	nt
Cc1ccc(S(=O)(=O)Nc2ccc(NC(=O)c3ccc(F)cc3)cc2)cc1	1	-11	7	6	4	nt
Cc1ccc(C)c(NC(=S)Nc2cccnc2)c1	5	4	-9	-2	0	nt
Cc1ccc(Nc2nc(N)nc(CSC(=S)N3CCOCC3)n2)c(C)c1	46*	6	-3	-4	0	42*
Cn1nccc1C(=O)OCC(=O)Nc1cccc(Cl)c1	66*	2	-11	2	7	52*
CC(C)[C@@H]1NC(=O)[C@H]2C[C@@]3(c4ccccc4)c4ccccc4N[C@H]3N2C1=O	nt	nt	4	nt	nt	nt
NC(=O)c1ccc(NC(=O)COC(=O)CC2CC3CCC2C3)cc1 (stereo unspecified)	-3	-4	9	10	6	nt
O=C(OCc1cn(-c2ccc(Cl)cc2)nn1)c1ccccc1	69*	1	11	4	5	69*
CC1CCCC(NC(=O)COC(=O)c2ccc3ncsc3c2)C1C (stereo unspecified)	85*	-4	0	3	4	76*
CCN1CCN(Cc2c(O)ccc3c2O/C(=C\c2ccc(C)cc2)C3=O)CC1	33*	-6	2	1	-1	25
COC(=O)C[C@H]1CC[C@H]2[C@H](COc3ccc(NS(=O)(=O)c4cccc(F)c4)cc3C(=O)N2C)O1	nt	nt	-1	nt	nt	nt
CCC(C)c1ccccc1NC(=O)COC(=O)c1ccc(C)c(NC(=O)c2ccco2)c1 (stereo unspecified)	78*	29	-5	4	-1	74*
CC1CCCCC1NC(=O)COC(=O)c1ccc2c(c1)NC(=O)CS2 (stereo unspecified)	86*	8	10	-1	5	77*
O=C(CCc1ccccc1-c1ccccc1CCNC(=O)COCc1ccccc1)NCc1ccccc1	nt	nt	3	nt	nt	nt
CCCCN1CN2Cc3ccccc3C2CS1(=O)=O (stereo unspecified)	nt	nt	4	nt	nt	nt
NS(=O)(=O)c1ccc(OCCCN2CCC(C(O)(c3ccccc3)c3ccccc3)CC2)cc1	nt	nt	3	nt	nt	nt
c1ccc2sc(-c3csc4c3CCNC4)nc2c1	nt	nt	3	nt	nt	nt
O=C(CSc1nc2ccccc2c(=O)n1-c1ccc(Cl)cc1)NNC(=S)Nc1ccccc1	nt	nt	8	nt	nt	nt
NC(=O)c1ccsc1NC(=O)COC(=O)c1ccc([N+](=O)[O-])o1	-1	-9	-12	6	-1	nt

Screening data as filed in PubChem BioAssay.
